Source: ChEMBL document CHEMBL2157921, “Identification of novel 3,5-diarylpyrazoline derivatives containing salicylamide moiety as potential anti-melanoma agents” (Bioorg Med Chem Lett, 2012)
Blank lines part the entries; values can stand above or below the compound they belong to.

Key:
[1] = Antiproliferative activity against human WM266.4 cells expressing BRAF V600E mutant after 24 hrs by MTT assay; format: functional; conditions: WM 266-4, 24 h
[2] = Inhibition of mouse full length GST-tagged BRAF V600E mutant using MEK1 as substrate incubated for 1 hr prior to substrate addition measured after 25 min by gel electrophoresis
How it was run: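 Kinase activity was read out as BRAF V600E-mediated phosphorylation of MEK. Results are given as IC50 values.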

[3] = molecular target: Serine/threonine-protein kinase B-raf (Homo sapiens, UniProt P15056, V600E); test: Inhibition of BRAF V600E mutant in human WM266.4 cells assessed as inhibition of ERK1/2 phosphorylation by ELISA; format: cell-based
Serine/threonine-protein kinase B-raf, sequence (P15056 2-766 V600E limits assumed): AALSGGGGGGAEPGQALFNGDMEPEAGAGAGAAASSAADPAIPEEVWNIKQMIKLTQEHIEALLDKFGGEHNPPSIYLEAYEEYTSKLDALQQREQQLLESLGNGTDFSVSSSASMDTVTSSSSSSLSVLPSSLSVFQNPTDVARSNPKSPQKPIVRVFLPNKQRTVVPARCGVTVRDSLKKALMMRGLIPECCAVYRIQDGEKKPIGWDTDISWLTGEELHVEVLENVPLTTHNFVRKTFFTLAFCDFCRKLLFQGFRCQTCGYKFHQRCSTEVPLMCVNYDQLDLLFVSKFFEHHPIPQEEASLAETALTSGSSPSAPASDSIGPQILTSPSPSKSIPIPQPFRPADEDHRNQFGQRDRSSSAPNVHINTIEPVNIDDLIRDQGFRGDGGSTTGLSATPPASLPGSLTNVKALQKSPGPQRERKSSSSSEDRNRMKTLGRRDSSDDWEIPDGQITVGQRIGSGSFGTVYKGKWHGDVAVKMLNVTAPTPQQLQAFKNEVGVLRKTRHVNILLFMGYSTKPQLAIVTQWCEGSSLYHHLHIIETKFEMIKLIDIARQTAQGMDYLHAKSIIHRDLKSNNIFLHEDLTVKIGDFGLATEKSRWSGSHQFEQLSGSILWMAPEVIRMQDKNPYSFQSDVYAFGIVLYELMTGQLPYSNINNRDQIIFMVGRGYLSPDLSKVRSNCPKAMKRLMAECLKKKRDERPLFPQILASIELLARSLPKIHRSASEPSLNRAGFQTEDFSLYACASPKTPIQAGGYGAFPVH

[4] = Antiproliferative activity against human WM1361 cells expressing wild type BRAF after 24 hrs by MTT assay; format: functional, cell-based; conditions: WM1361, 24 h
[5] = Inhibition of bovine FAK isolated from brain after 20 mins by turbidimetric analysis; design: species or system Bos taurus
[6] = molecular target: T1, Aurora kinase A (Homo sapiens, UniProt O14965); test: Inhibition of human recombinant Aurora A kinase using PLK as substrate incubated for 15 mins prior to substrate addition measured after 60 mins by immunofluorescence method
T1 sequence (O14965 whole entry): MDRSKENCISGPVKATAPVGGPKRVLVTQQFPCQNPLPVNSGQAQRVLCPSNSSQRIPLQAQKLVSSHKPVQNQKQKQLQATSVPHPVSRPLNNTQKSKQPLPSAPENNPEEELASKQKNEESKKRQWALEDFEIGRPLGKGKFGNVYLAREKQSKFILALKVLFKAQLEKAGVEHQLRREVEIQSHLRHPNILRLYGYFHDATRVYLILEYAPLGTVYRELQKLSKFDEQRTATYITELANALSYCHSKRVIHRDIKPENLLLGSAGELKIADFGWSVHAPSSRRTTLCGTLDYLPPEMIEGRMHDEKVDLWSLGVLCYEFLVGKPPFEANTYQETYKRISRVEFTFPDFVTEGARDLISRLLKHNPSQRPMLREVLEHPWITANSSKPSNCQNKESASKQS

[7] = molecular target: Receptor tyrosine-protein kinase erbB-2 (Homo sapiens, UniProt P04626); test: Inhibition of HER2
Receptor tyrosine-protein kinase erbB-2, sequence (P04626 whole entry): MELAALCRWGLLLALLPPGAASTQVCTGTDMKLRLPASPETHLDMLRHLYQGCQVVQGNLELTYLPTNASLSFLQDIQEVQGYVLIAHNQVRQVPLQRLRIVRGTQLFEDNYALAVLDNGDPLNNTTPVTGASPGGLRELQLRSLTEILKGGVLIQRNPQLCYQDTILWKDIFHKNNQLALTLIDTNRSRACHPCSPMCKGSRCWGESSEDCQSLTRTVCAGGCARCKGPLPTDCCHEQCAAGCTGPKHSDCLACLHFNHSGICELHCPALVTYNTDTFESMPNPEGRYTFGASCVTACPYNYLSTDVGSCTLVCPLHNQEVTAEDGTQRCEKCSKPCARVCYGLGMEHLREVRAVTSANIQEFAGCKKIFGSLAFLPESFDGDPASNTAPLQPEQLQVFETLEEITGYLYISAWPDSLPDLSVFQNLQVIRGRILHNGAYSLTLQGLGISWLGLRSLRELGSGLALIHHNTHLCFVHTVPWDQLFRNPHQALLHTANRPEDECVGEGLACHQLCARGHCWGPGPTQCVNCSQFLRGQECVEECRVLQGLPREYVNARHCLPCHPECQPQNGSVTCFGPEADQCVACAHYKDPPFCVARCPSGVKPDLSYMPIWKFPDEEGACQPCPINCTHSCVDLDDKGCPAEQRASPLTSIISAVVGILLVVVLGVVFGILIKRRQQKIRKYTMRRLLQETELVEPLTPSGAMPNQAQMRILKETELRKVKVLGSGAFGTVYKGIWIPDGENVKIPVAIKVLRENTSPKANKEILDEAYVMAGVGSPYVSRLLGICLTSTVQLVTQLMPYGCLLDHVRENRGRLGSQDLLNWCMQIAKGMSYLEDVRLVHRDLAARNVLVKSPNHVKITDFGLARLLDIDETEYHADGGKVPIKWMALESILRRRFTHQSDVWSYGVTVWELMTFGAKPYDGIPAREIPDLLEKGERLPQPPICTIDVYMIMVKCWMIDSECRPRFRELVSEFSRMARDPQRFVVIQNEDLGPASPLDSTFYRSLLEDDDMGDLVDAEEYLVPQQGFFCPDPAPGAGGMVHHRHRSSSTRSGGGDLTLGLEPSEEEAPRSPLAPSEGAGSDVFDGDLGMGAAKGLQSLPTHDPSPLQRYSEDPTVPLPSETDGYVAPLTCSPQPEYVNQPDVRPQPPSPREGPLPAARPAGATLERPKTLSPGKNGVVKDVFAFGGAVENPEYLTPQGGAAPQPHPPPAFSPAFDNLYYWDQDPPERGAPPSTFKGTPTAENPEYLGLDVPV

[8] = molecular target: Vascular endothelial growth factor receptor 2 (Homo sapiens, UniProt P35968); test: Inhibition of VEGFR2 using gastrin as substrate after 60 mins by immunofluorescence method
Vascular endothelial growth factor receptor 2, sequence (P35968 whole entry): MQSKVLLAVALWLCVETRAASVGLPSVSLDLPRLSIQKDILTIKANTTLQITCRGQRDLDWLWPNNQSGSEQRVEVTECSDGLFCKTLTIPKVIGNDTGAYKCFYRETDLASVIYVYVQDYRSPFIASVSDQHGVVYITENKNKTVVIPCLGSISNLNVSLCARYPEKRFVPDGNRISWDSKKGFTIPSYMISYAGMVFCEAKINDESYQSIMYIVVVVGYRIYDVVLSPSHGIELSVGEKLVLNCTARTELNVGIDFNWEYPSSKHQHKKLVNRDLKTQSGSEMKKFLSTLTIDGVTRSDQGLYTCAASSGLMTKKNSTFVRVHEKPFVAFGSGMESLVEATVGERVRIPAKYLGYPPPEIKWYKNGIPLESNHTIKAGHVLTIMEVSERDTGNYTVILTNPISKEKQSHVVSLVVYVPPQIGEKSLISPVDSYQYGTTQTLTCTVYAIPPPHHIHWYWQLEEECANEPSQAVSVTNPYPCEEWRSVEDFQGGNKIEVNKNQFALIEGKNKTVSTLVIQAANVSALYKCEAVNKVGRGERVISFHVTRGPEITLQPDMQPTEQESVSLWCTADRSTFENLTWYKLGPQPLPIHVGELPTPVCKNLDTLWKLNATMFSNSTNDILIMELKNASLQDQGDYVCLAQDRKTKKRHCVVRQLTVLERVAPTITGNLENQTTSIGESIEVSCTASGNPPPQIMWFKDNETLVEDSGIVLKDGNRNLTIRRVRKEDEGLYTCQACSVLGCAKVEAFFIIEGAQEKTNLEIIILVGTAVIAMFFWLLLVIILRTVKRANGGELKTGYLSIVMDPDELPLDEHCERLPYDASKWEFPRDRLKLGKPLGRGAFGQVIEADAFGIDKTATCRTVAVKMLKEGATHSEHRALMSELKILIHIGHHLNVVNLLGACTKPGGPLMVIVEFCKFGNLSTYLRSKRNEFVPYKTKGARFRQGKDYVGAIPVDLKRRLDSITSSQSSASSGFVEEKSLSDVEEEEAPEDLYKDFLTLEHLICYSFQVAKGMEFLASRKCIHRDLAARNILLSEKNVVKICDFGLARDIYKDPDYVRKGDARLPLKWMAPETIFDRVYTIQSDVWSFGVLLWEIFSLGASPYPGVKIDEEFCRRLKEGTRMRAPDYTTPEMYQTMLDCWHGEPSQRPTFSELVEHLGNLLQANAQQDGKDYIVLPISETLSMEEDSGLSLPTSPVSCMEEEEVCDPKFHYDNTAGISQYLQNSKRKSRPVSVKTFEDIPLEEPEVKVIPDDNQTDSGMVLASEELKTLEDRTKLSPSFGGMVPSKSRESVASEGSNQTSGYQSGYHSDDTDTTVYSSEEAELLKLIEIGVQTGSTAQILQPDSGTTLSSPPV

[9] = molecular target: Epidermal growth factor receptor (Homo sapiens, UniProt P00533); test: Inhibition of EGFR
Epidermal growth factor receptor, sequence (P00533 whole entry): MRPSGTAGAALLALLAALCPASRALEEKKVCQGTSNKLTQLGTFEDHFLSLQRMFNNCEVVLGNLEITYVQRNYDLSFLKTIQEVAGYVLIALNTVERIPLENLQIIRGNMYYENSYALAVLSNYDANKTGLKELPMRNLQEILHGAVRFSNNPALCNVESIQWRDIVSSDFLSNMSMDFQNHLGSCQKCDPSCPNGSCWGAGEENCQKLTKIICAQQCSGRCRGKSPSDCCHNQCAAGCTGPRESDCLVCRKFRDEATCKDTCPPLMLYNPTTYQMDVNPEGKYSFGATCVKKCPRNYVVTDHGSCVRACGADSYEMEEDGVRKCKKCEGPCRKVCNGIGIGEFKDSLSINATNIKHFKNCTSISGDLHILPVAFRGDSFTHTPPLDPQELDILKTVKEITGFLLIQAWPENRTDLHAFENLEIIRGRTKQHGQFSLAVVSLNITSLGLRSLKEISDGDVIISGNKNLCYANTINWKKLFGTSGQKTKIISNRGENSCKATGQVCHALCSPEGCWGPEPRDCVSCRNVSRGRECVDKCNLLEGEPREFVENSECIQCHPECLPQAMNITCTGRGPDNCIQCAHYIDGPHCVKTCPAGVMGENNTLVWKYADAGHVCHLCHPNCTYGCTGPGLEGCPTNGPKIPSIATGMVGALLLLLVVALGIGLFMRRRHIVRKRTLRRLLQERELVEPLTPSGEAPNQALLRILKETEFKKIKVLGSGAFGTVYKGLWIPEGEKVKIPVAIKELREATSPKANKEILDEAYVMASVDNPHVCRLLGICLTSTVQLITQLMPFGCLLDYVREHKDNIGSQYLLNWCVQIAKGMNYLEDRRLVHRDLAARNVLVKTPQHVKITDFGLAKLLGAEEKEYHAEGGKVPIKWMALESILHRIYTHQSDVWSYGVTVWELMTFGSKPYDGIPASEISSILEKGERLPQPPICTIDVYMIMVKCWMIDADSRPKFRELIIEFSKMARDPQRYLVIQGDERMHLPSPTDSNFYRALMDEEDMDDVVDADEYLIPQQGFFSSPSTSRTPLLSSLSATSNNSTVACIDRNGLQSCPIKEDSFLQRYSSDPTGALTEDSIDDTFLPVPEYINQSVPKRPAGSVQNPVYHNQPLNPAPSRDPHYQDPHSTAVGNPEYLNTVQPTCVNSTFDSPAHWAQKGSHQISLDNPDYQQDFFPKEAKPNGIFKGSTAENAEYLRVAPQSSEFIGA

Compound: COc1ccc(C2=NN(C(=O)c3cc(OC)ccc3O)C(c3ccc(Br)cc3)C2)cc1 (centres undefined)
- GI50 [1]: 12.9 µM
- IC50 [2]: 6.94 µM

Compound: COc1ccc(C2=NN(C(=O)c3cc(Cl)ccc3O)C(c3ccc(Cl)cc3)C2)cc1 (centres undefined)
- GI50 [1]: 1.52 µM
- IC50 [2]: 0.57 µM

Compound: COc1ccc(C2=NN(C(=O)c3ccc(Cl)cc3O)C(c3ccc(Cl)cc3)C2)cc1 (centres undefined)
- GI50 [1]: 0.24 µM
- IC50 [3]: 0.81 µM
- GI50 [4]: 12.1 µM
- IC50 [5]: > 25 µM
- IC50 [2]: 0.16 µM
- IC50 [6]: > 25 µM
- IC50 [7]: > 25 µM
- IC50 [8]: > 25 µM
- IC50 [9]: 10.5 µM

Compound: COc1ccc(C2=NN(C(=O)c3cc(Br)ccc3O)C(c3ccc(Cl)cc3)C2)cc1 (centres undefined)
- GI50 [1]: 2.39 µM
- IC50 [2]: 1.21 µM

Compound: COc1ccc(C2=NN(C(=O)c3cc(I)ccc3O)C(c3ccc(Cl)cc3)C2)cc1 (centres undefined)
- GI50 [1]: 3.27 µM
- IC50 [2]: 1.3 µM

Compound: COc1ccc(C2=NN(C(=O)c3cc(OC)ccc3O)C(c3ccc(Cl)cc3)C2)cc1 (centres undefined)
- GI50 [1]: 5.04 µM
- IC50 [2]: 3.72 µM

Compound: COc1ccc(C2=NN(C(=O)c3cc(Br)ccc3O)C(c3ccc(OC)cc3)C2)cc1 (centres undefined)
- GI50 [1]: 18.4 µM
- IC50 [2]: 4.92 µM

Compound: COc1ccc(C2=NN(C(=O)c3cc(OC)ccc3O)C(c3ccc(OC)cc3)C2)cc1 (centres undefined)
- GI50 [1]: > 20 µM
- IC50 [2]: 8.38 µM

Compound: COc1ccc(C2=NN(C(=O)c3ccc(Cl)cc3O)C(c3ccc(Br)cc3)C2)cc1 (centres undefined)
- GI50 [1]: 2.89 µM
- IC50 [2]: 1.38 µM

Compound: COc1ccc(C2=NN(C(=O)c3cc(I)ccc3O)C(c3ccc(Br)cc3)C2)cc1 (centres undefined)
- GI50 [1]: 7.35 µM
- IC50 [2]: 4.1 µM

Compound: CNC(=O)c1cc(Oc2ccc(NC(=O)Nc3ccc(Cl)c(C(F)(F)F)c3)cc2)ccn1 [SORAFENIB]
- GI50 [1]: 8.1 µM
- IC50 [2]: 0.06 µM

Further compounds by falling IC50 [2], results first:

- IC50 [2]: 13.3 µM
Compound: COc1ccc(C2=NN(C(=O)c3cc(I)ccc3O)C(c3ccc(OC)cc3)C2)cc1 (centres undefined)
- GI50 [1]: 15.6 µM

- IC50 [2]: 10.3 µM
Compound: COc1ccc(C2=NN(C(=O)c3cc(OC)ccc3O)C(c3ccc(OCc4ccccc4)cc3)C2)cc1 (centres undefined)
- GI50 [1]: 13.9 µM

- IC50 [2]: 9.3 µM
Compound: COc1ccc(C2=NN(C(=O)c3cc(Cl)ccc3O)C(c3ccc(OC)cc3)C2)cc1 (centres undefined)
- GI50 [1]: 12.6 µM

- IC50 [2]: 7.22 µM
Compound: COc1ccc(C2=NN(C(=O)c3cc(Br)ccc3O)C(c3ccc(OCc4ccccc4)cc3)C2)cc1 (centres undefined)
- GI50 [1]: 12.9 µM

- IC50 [2]: 7.04 µM
Compound: COc1ccc(C2=NN(C(=O)c3ccc(Cl)cc3O)C(c3ccc(OC)cc3)C2)cc1 (centres undefined)
- GI50 [1]: 13.3 µM

- IC50 [2]: 5.9 µM
Compound: COc1ccc(C2=NN(C(=O)c3cc(I)ccc3O)C(c3ccc(OCc4ccccc4)cc3)C2)cc1 (centres undefined)
- GI50 [1]: 13 µM

- IC50 [2]: 5.69 µM
Compound: COc1ccc(C2=NN(C(=O)c3cc(Cl)ccc3O)C(c3ccc(OCc4ccccc4)cc3)C2)cc1 (centres undefined)
- GI50 [1]: 12.9 µM

- IC50 [2]: 5.01 µM
Compound: COc1ccc(C2=NN(C(=O)c3ccc(Cl)cc3O)C(c3ccc(OCc4ccccc4)cc3)C2)cc1 (centres undefined)
- GI50 [1]: 7.89 µM

- IC50 [2]: 3.69 µM
Compound: COc1ccc(C2=NN(C(=O)c3cc(Br)ccc3O)C(c3ccc(Br)cc3)C2)cc1 (centres undefined)
- GI50 [1]: 7.4 µM

- IC50 [2]: 2.51 µM
Compound: COc1ccc(C2=NN(C(=O)c3cc(Cl)ccc3O)C(c3ccc(Br)cc3)C2)cc1 (centres undefined)
- GI50 [1]: 3.48 µM
